# Measurements as given in ChEMBL document CHEMBL2169854, “New insight into the central benzodiazepine receptor-ligand interactions: design, synthesis, biological evaluation, and molecular modeling of 3-substituted 6-phenyl-4H-imidazo[1,5-a][1,4]benzodiazepines and related compounds” (J Med Chem, 2011).
# Calls of active or inactive are those of the source. The rule behind the calls is not given here.
# How the values were obtained:
# Oocyte [1] = assay: (§1) Modulation of human recombinant GABA-A alpha5beta2gamma2L receptor expressed in Xenopus laevis oocytes assessed as effect on GABA-induced chloride current at 1 uM incubated 60 seconds before addition of GABA measured after 30 seconds at holding potential -70 mV by two-microelectrode voltage clamp technique relative to control; format: cell-based
# [2] = Displacement of [3H]flumazenil from central benzodiazepine receptor in human cortical membrane after 90 mins by beta liquid scintillation counting; format: cell membranes
# Oocyte [3] = assay: as §1, with “Antagonist at” for “Modulation of”, “blockade of diazepam-induced potentiation of” for “effect on”, “10” for “1”, “technique” for “technique relative to control”; format: functional, cell-based
# How it was run: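 Oocytes expressing human α1β2γ2L, α2β1γ2L or α5β2γ2L receptors were clamped at −70 mV. Compound at 10 μM was tested against the enhancement of the GABA EC10 response by 1.0 μM diazepam, with 60 s preapplication and 30 s coapplication. The response was expressed as percent potentiation, from 2–3 oocytes.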
# [4] = target: T1, GABA-A receptor; alpha-5/beta-3/gamma-2 (Homo sapiens, UniProt P18507+P28472+P31644); assay: Displacement of [3H]flumazenil from human recombinant GABA-A alpha5beta3gamma2L receptor in HEK293 cells; format: cell-based
# T1 sequence (P18507 whole entry): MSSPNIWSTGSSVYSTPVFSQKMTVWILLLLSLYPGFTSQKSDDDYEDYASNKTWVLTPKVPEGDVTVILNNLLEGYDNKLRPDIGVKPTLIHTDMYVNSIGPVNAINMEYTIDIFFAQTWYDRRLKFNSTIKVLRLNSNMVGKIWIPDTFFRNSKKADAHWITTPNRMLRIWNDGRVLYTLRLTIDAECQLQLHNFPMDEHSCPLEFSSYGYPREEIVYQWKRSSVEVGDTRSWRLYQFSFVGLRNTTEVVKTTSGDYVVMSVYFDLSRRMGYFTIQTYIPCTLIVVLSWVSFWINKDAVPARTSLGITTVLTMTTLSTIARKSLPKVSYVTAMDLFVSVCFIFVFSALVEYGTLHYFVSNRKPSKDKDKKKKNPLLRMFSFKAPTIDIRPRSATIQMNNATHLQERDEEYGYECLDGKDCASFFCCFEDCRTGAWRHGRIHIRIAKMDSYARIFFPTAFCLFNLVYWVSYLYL
# T1 sequence (P28472 whole entry): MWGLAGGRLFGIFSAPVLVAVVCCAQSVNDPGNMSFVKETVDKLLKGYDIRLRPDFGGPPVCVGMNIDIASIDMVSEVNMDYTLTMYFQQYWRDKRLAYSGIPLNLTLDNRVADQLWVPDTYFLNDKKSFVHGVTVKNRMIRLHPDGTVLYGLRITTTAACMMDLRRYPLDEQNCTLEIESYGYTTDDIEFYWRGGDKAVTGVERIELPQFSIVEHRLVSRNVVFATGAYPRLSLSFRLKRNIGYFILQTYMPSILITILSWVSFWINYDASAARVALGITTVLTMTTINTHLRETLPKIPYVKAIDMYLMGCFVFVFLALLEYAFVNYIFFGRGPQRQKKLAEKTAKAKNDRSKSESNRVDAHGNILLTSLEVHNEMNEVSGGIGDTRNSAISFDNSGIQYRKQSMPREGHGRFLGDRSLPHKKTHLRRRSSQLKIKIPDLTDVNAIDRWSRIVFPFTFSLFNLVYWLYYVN
# T1 sequence (P31644 whole entry): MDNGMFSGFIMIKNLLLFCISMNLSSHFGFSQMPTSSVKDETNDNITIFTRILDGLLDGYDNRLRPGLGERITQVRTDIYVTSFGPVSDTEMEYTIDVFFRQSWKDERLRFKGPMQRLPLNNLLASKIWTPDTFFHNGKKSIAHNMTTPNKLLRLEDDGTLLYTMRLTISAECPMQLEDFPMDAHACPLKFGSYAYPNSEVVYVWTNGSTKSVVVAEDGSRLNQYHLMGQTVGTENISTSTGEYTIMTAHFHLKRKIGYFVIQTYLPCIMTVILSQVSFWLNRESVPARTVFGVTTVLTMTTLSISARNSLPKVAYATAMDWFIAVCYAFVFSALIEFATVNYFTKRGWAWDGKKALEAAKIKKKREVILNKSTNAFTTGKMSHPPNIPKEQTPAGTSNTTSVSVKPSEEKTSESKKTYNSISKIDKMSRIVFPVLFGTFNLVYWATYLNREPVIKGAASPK
# How it was run: (§2)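 Membranes came from stably transfected HEK293 lines expressing α2β2γ2 or α5β3γ2, grown in MEM/EBSS with 10% FCS at 37 C, and were resuspended in 10 mM potassium phosphate pH 7.4 with 100 mM KCl. […] At least six concentrations were tested, DMSO ≤1%. Ki was obtained by Cheng–Prusoff from n = 3 experiments run in triplicate.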
# [5] = Displacement of [3H]flumazenil from central benzodiazepine receptor in bovine cortical membrane after 90 mins by beta liquid scintillation counting; format: cell membranes, Bos taurus
# How it was run: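 At least six concentrations spanning 3 log units were tested in 2% DMSO. Ki was obtained by Cheng–Prusoff (Kd 0.85 nM bovine, 0.91 nM human), mean of three determinations.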
# [6] = target: T2, GABA A receptor alpha-2/beta-2/gamma-2 (Homo sapiens, UniProt P18507+P47869+P47870); assay: Displacement of [3H]flumazenil from human recombinant GABA-A alpha2beta2gamma2L receptor expressed in HEK293 cells; format: cell-based; how it was run: as §2
# T2 sequence (P47870 whole entry): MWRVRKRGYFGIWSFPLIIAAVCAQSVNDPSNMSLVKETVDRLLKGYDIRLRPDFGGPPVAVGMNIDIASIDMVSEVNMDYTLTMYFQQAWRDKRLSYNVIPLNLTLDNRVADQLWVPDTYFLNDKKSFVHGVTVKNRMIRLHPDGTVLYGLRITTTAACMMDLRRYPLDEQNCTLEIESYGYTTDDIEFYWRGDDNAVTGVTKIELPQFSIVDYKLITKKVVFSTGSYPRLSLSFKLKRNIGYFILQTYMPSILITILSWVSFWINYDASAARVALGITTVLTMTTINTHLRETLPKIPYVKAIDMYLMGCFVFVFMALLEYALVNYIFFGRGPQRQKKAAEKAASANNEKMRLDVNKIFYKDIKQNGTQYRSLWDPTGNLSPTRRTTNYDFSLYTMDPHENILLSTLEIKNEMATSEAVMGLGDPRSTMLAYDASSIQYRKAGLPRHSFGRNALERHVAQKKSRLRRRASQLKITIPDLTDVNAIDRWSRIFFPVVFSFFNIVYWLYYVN
# T2 sequence (P18507 whole entry): T1 sequence (P18507 whole entry)
# T2 sequence (P47869 whole entry): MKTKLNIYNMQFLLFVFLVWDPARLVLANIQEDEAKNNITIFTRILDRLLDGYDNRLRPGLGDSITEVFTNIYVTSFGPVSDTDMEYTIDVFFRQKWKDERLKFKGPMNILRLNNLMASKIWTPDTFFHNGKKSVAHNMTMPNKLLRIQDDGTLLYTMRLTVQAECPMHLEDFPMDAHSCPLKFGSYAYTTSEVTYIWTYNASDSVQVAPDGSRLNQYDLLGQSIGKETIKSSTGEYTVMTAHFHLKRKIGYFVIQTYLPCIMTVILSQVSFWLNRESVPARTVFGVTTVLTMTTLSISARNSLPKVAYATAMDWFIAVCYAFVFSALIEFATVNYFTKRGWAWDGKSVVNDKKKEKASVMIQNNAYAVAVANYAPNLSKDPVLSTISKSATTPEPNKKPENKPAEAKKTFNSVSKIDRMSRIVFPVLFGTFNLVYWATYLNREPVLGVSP
smiles,measurement,setting,value
CCOC(=O)c1ncn2c1CN=C(c1ccc(C)cc1)c1ccccc1-2,Activity,Oocyte [1],-4%
same,Ki,[2],18.5 nM
same,Activity,Oocyte [3],Active
same,Ki,[4],908 nM
same,Ki,[5],11.4 nM
same,Ki,[6],105 nM
CCOC(=O)c1ncn2c1CN=C(c1ccc(F)cc1)c1cc(F)ccc1-2,Activity,Oocyte [1],-1%
same,Ki,[2],22.3 nM
same,Activity,Oocyte [3],Active
same,Ki,[4],772 nM
same,Ki,[5],10.9 nM
same,Ki,[6],60 nM
